ChEMBL document CHEMBL1143614, “Structure-activity relationships of the unique and potent agouti-related protein (AGRP)-melanocortin chimeric Tyr-c[beta-Asp-His-DPhe-Arg-Trp-Asn-Ala-Phe-Dpr]-Tyr-NH2 peptide template” (J Med Chem, 2005)
Values belong to the compound of their own block, whether it stands above or below them. Where a SMILES comes first, the peptide text is derived from it. Bridges are numbered along the chain shown (N, C = ends).

Tests used:
[1] = target: Melanocortin receptor 3 (Mus musculus) (UniProt P33033); assay: Relative percent of stimulatory activity for mouse Melanocortin-3 receptor at 100 uM
Melanocortin receptor 3 (Mus musculus), sequence (P33033 whole entry): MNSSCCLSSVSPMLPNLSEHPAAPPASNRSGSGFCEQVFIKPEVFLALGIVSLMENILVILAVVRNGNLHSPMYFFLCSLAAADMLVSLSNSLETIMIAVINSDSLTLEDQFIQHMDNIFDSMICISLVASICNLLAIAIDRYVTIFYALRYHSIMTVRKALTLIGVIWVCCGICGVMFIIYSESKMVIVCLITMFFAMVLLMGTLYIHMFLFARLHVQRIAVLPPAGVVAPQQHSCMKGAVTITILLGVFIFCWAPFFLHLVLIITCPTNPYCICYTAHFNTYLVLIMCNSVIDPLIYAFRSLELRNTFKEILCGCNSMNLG
Outline: (§1)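 HEK-293 cells stably expressing mouse melanocortin receptors (G418-selected) were transiently transfected with a CRE/β-galactosidase reporter. 48 h after transfection, cells were stimulated for 6 h with peptide (10^-4 to 10^-12 M) or forskolin (10^-4 M) in DMEM with 0.1 mg/mL BSA and 0.1 mM IBMX. Lysates were incubated with ONPG at 37° and read at OD405. Signals were normalized to relative protein (OD595) and to forskolin response. EC50 came from nonlinear least-squares fits of duplicate experiments in quadruplet or more.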

[2] = target: Melanocyte-stimulating hormone receptor (Mus musculus, UniProt Q01727); assay: Effective concentration for mouse Melanocortin-1 receptor
Melanocyte-stimulating hormone receptor, sequence (Q01727 whole entry): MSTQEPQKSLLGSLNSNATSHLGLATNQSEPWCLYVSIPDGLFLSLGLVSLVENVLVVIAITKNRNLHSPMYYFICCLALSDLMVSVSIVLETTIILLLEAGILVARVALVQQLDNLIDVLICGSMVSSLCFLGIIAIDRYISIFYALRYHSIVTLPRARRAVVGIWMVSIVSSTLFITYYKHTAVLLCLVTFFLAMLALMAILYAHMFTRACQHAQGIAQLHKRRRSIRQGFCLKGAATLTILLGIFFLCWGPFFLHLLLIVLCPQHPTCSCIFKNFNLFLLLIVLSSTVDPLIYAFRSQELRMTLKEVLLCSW

[3] = target: Melanocortin receptor 4 (Mus musculus, UniProt P56450); assay: Effective concentration for mouse Melanocortin-4 receptor
Melanocortin receptor 4, sequence (P56450 whole entry): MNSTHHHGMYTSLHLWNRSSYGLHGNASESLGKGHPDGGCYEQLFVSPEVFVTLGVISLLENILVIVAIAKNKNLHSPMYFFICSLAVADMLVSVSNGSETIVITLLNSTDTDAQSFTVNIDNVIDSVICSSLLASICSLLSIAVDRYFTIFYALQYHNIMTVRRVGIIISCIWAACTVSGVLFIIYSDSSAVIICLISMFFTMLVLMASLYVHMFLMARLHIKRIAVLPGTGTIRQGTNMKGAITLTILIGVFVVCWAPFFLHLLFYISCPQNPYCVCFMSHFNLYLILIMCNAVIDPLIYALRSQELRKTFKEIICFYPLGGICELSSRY
Outline: (§2)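 HEK-293 cells stably expressing the mouse receptor (G418 selection), transiently transfected with a CRE/β-galactosidase reporter. Forskolin (10^-4 M) served as the control. After lysis, ONPG was added at 37° and OD405 was read. Signals were normalized to protein content and forskolin; EC50 came from a nonlinear least-squares fit, duplicate or more independent experiments in quadruplicate.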

[4] = target: Melanocortin receptor 5 (Mus musculus, UniProt P41149); assay: Effective concentration for mouse Melanocortin-5 receptor
Melanocortin receptor 5, sequence (P41149 whole entry): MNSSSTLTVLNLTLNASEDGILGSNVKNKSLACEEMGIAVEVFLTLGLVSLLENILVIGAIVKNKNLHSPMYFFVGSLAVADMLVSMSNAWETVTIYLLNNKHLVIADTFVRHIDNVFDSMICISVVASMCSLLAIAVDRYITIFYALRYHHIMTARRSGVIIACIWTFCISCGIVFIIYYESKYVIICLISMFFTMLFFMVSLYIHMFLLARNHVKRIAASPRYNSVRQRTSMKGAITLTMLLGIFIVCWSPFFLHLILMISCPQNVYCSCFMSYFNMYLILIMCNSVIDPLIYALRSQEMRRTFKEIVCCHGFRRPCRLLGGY

[5] = target: Melanocortin receptor 4 (Mus musculus) (UniProt P56450)
Melanocortin receptor 4 (Mus musculus), sequence (P56450 whole entry): as the sequence (P56450 whole entry) above

[6] = target: Melanocortin receptor 3 (Mus musculus, UniProt P33033); assay: Effective concentration for mouse Melanocortin-3 receptor; outline: as §2
Melanocortin receptor 3, sequence (P33033 whole entry): as the sequence (P33033 whole entry) above

[7] = target: Melanocortin receptor 3 (Mus musculus) (UniProt P33033); assay: Agonist activity for mouse Melanocortin-3 receptor; type: functional; outline: as §1
[8] = target: Melanocortin receptor 4 (Mus musculus) (UniProt P56450); assay: Partial agonist activity towards mouse Melanocortin-4 receptor; type: functional; outline: as §1
[9] = target: Melanocortin receptor 3 (Mus musculus) (UniProt P33033); assay: Antagonist activity for mouse Melanocortin-3 receptor; type: functional
[10] = species on record: Mus musculus; assay: Relative effective concentration for Melanocortin-3 and Melanocortin-4 receptors
[11] = target: Melanocortin receptor 3 (Mus musculus) (UniProt P33033); assay: Partial agonist activity towards mouse Melanocortin-3 receptor; type: functional; outline: as §1
[12] = target: Melanocortin receptor 4 (Mus musculus) (UniProt P56450); assay: Partial agonist concentration for mouse Melanocortin-4 receptor; type: functional

SA [1]: 60%
Compound: C[C@@H]1NC(=O)[C@H](CC(N)=O)NC(=O)[C@H](Cc2c[nH]c3ccccc23)NC(=O)[C@H](CCCN=C(N)N)NC(=O)[C@H](C)NC(=O)[C@H](Cc2c[nH]cn2)NC(=O)[C@@H](NC(=O)[C@@H](N)Cc2ccc(O)cc2)CC(=O)N([C@@H](Cc2ccc(O)cc2)C(N)=O)[C@@](C)(C(=O)O)NC(=O)[C@H](Cc2ccccc2)NC1=O

Compound: C[C@@H]1NC(=O)[C@H](CC(N)=O)NC(=O)[C@H](Cc2c[nH]c3ccccc23)NC(=O)[C@H](CCCN=C(N)N)NC(=O)[C@@H](Cc2ccccc2)NC(=O)C2(CCc3ccccc3C2)NC(=O)[C@@H](NC(=O)[C@@H](N)Cc2ccc(O)cc2)CC(=O)NC[C@@H](C(=O)N[C@@H](Cc2ccc(O)cc2)C(N)=O)NC(=O)[C@H](Cc2ccccc2)NC1=O (mixture of isomers)
EC50 [2]: 690 nM | EC50 [3]: 0.115 µM | EC50 [4]: 440 nM

pA2 [5]: 6.8
Compound: C[C@@H]1NC(=O)[C@H](CC(N)=O)NC(=O)[C@H](Cc2ccccc2)NC(=O)[C@H](Cc2ccccc2)NC(=O)[C@H](CCCN=C(N)N)NC(=O)[C@@H](NC(=O)[C@@H](N)Cc2ccc(O)cc2)CSSC[C@@H](C(=O)N[C@@H](Cc2ccc(O)cc2)C(N)=O)NC(=O)[C@H](Cc2ccccc2)NC1=O (H-YCRFFNAFCY-NH2; disulfide 2-9)

Compound: C[C@@H]1NC(=O)[C@H](CC(N)=O)NC(=O)[C@H](C)NC(=O)[C@H](CCCNC(=N)N)NC(=O)[C@@H](Cc2ccccc2)NC(=O)[C@H](Cc2c[nH]cn2)NC(=O)[C@@H](NC(=O)[C@@H](N)Cc2ccc(O)cc2)CC(=O)NC[C@@H](C(=O)N[C@@H](Cc2ccc(O)cc2)C(N)=O)NC(=O)[C@H](Cc2ccccc2)NC1=O
EC50 [2]: 350 nM | EC50 [3]: 0.71 µM | EC50 [4]: 50.1 nM

EC50 [6]: > 100000 nM | EC50 [4]: > 100000 nM
Compound: C[C@@H]1NC(=O)[C@H](CC(N)=O)NC(=O)[C@H](Cc2ccccc2)NC(=O)[C@H](Cc2ccccc2)NC(=O)[C@H](CCCNC(=N)N)NC(=O)[C@@H](NC(=O)[C@@H](N)Cc2ccc(O)cc2)CSSC[C@@H](C(=O)N[C@@H](Cc2ccc(O)cc2)C(N)=O)NC(=O)[C@H](Cc2ccccc2)NC1=O (H-YCRFFNAFCY-NH2; disulfide 2-9)

Compound: C[C@@H]1NC(=O)[C@H](CC(N)=O)NC(=O)[C@@H]2CCCN2C(=O)[C@H](CCCNC(=N)N)NC(=O)[C@@H](Cc2ccccc2)NC(=O)[C@H](Cc2c[nH]cn2)NC(=O)[C@@H](NC(=O)[C@@H](N)Cc2ccc(O)cc2)CC(=O)NC[C@@H](C(=O)N[C@@H](Cc2ccc(O)cc2)C(N)=O)NC(=O)[C@H](Cc2ccccc2)NC1=O
EC50 [2]: 1000 nM | EC50 [3]: 7.2 µM | EC50 [4]: 700 nM

SA [1]: 40% | pA2 [7]: 6.4
Compound: C[C@@H]1NC(=O)[C@H](CC(N)=O)NC(=O)[C@H](Cc2c[nH]c3ccccc23)NC(=O)[C@H](CCCN=C(N)N)NC(=O)[C@@H](Cc2ccccc2)NC(=O)C2(CCc3ccccc3C2)NC(=O)[C@@H](NC(=O)[C@@H](N)Cc2ccc(O)cc2)CC(=O)N([C@@H](Cc2ccc(O)cc2)C(N)=O)[C@@](C)(C(=O)O)NC(=O)[C@H](Cc2ccccc2)NC1=O (mixture of isomers)

Compound: C[C@@H]1NC(=O)[C@H](CC(N)=O)NC(=O)[C@H](Cc2c[nH]c3ccccc23)NC(=O)[C@H](CCCCN)NC(=O)[C@@H](Cc2ccccc2)NC(=O)[C@H](Cc2c[nH]cn2)NC(=O)[C@@H](NC(=O)[C@@H](N)Cc2ccc(O)cc2)CC(=O)NC[C@@H](C(=O)N[C@@H](Cc2ccc(O)cc2)C(N)=O)NC(=O)[C@H](Cc2ccccc2)NC1=O
EC50 [2]: 680 nM | EC50 [3]: 8.6 µM | EC50 [4]: 800 nM

pA2 [8]: 9.4 | pA2 [9]: 8.8
Compound: C[C@@H]1NC(=O)[C@H](CC(N)=O)NC(=O)[C@H](Cc2c[nH]c3ccccc23)NC(=O)[C@H](CCCN=C(N)N)NC(=O)[C@@H](Cc2ccc(I)cc2)NC(=O)[C@H](Cc2c[nH]cn2)NC(=O)[C@@H](NC(=O)[C@@H](N)Cc2ccc(O)cc2)CC(=O)N([C@@H](Cc2ccc(O)cc2)C(N)=O)[C@@](C)(C(=O)O)NC(=O)C(Cc2ccccc2)NC1=O (stereo in doubt)

Compound: C[C@@H]1NC(=O)[C@H](CC(N)=O)NC(=O)[C@H](Cc2ccc3ccccc3c2)NC(=O)[C@H](CCCN=C(N)N)NC(=O)[C@@H](Cc2ccccc2)NC(=O)[C@H](Cc2c[nH]cn2)NC(=O)[C@@H](NC(=O)[C@@H](N)Cc2ccc(O)cc2)CC(=O)N([C@@H](Cc2ccc(O)cc2)C(N)=O)[C@@](C)(C(=O)O)NC(=O)[C@H](Cc2ccccc2)NC1=O
Selectivity ratio [10]: 21 | EC50 [6]: 5.56 nM

pA2 [11]: 7.2
Compound: C[C@@H]1NC(=O)[C@H](CC(N)=O)NC(=O)[C@H](Cc2c[nH]c3ccccc23)NC(=O)[C@H](CCCN=C(N)N)NC(=O)[C@@H](Cc2ccccc2)NC(=O)[C@@H]2CCCN2C(=O)[C@@H](NC(=O)[C@@H](N)Cc2ccc(O)cc2)CC(=O)N([C@@H](Cc2ccc(O)cc2)C(N)=O)[C@@](C)(C(=O)O)NC(=O)[C@H](Cc2ccccc2)NC1=O

pA2 [9]: 8.2 | pA2 [12]: 9.1
Compound: C[C@@H]1NC(=O)[C@H](CC(N)=O)NC(=O)[C@H](Cc2c[nH]c3ccccc23)NC(=O)[C@H](CCCN=C(N)N)NC(=O)[C@@H](Cc2ccc3ccccc3c2)NC(=O)[C@H](Cc2c[nH]cn2)NC(=O)[C@@H](NC(=O)[C@@H](N)Cc2ccc(O)cc2)CC(=O)N([C@@H](Cc2ccc(O)cc2)C(N)=O)[C@@](C)(C(=O)O)NC(=O)[C@H](Cc2ccccc2)NC1=O

pA2 [11]: 7.2
Compound: C[C@@H]1NC(=O)[C@H](CC(N)=O)NC(=O)[C@H](Cc2c[nH]c3ccccc23)NC(=O)[C@H](CCCN=C(N)N)NC(=O)[C@@H](Cc2ccccc2)NC(=O)[C@H](Cc2ccccc2)NC(=O)[C@@H](NC(=O)[C@@H](N)Cc2ccc(O)cc2)CC(=O)N([C@@H](Cc2ccc(O)cc2)C(N)=O)[C@@](C)(C(=O)O)NC(=O)[C@H](Cc2ccccc2)NC1=O

Compound: C[C@@H]1NC(=O)[C@H](CC(N)=O)NC(=O)[C@H](Cc2c[nH]c3ccccc23)NC(=O)[C@H](CCCN=C(N)N)NC(=O)[C@@H](Cc2ccccc2)NC(=O)[C@H](Cc2c[nH]cn2)NC(=O)[C@@H](NC(=O)[C@@H](N)Cc2ccc(O)cc2)CC(=O)N([C@@H](Cc2ccc(O)cc2)C(N)=O)[C@@](C)(C(=O)O)NC(=O)[C@@H](Cc2ccccc2)NC1=O
Selectivity ratio [10]: 21 | EC50 [6]: 14 nM

Compound: C[C@@H]1NC(=O)[C@H](CC(N)=O)NC(=O)[C@H](Cc2c[nH]c3ccccc23)NC(=O)[C@H](C)NC(=O)[C@@H](Cc2ccccc2)NC(=O)[C@H](Cc2c[nH]cn2)NC(=O)[C@@H](NC(=O)[C@@H](N)Cc2ccc(O)cc2)CC(=O)N([C@@H](Cc2ccc(O)cc2)C(N)=O)[C@@](C)(C(=O)O)NC(=O)[C@H](Cc2ccccc2)NC1=O
Selectivity ratio [10]: 730 | EC50 [6]: 23800 nM

Compound: C[C@@H]1NC(=O)[C@H](CC(N)=O)NC(=O)[C@@H](Cc2ccc3ccccc3c2)NC(=O)[C@H](CCCN=C(N)N)NC(=O)[C@@H](Cc2ccccc2)NC(=O)[C@H](Cc2c[nH]cn2)NC(=O)[C@@H](NC(=O)[C@@H](N)Cc2ccc(O)cc2)CC(=O)N([C@@H](Cc2ccc(O)cc2)C(N)=O)[C@@](C)(C(=O)O)NC(=O)[C@H](Cc2ccccc2)NC1=O
Selectivity ratio [10]: 10 | EC50 [6]: 6.5 nM

Compound: C[C@@H]1NC(=O)[C@H](CC(N)=O)NC(=O)[C@H](C)NC(=O)[C@H](CCCN=C(N)N)NC(=O)[C@@H](Cc2ccccc2)NC(=O)[C@H](Cc2c[nH]cn2)NC(=O)[C@@H](NC(=O)[C@@H](N)Cc2ccc(O)cc2)CC(=O)N([C@@H](Cc2ccc(O)cc2)C(N)=O)[C@@](C)(C(=O)O)NC(=O)[C@H](Cc2ccccc2)NC1=O
Selectivity ratio [10]: 19 | EC50 [6]: 13500 nM
